# According to ChEMBL document CHEMBL3526053, “Species-dependent uptake of glycylsarcosine but not oseltamivir in Pichia pastoris expressing the rat, mouse, and human intestinal peptide transporter PEPT1” (Drug Metab Dispos, 2012):
# Assays:
# Type in all cases: ADME
# [1] = molecular target: T1, Solute carrier family 15 member 1 (Rattus norvegicus, UniProt P51574); assay: Drug uptake in Pichia pastoris GS115 expressing rat recombinant PEPT1 at 5 uM after 30s by dual-channel liquid scintillation counting analysis in presence of acyclovir relative to control; conditions: in vivo, 0.5 min
# T1 sequence (P51574 whole entry): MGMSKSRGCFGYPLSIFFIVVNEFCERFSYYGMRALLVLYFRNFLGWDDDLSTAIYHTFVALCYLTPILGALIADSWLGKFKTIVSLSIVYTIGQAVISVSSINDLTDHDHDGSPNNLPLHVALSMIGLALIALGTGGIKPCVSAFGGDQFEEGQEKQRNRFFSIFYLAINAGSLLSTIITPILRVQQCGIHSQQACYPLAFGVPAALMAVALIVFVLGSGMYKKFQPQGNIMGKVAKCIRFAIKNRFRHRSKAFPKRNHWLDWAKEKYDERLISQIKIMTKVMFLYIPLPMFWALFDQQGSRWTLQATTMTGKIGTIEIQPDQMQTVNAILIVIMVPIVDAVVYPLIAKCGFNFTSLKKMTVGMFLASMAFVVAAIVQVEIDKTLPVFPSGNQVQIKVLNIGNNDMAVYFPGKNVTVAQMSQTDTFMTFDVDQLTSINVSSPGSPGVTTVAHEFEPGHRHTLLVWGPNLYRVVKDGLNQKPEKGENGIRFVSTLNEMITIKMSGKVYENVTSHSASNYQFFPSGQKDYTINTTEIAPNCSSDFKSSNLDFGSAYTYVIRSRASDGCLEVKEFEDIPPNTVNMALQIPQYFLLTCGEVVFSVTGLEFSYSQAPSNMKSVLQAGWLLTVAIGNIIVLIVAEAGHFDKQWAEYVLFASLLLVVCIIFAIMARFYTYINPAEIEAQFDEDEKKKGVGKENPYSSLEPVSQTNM
# Procedure, shortened: (§1)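 [3H]GlySar 5.0 µM final, 30-s uptake at 24°C in 100 mM potassium phosphate pH 6.5, with or without a potential inhibitor at 10 mM. Cells are methanol-induced transformants. Values are vector-subtracted and expressed as percent of buffer control. Mean ± SE (n=3). ANOVA with Dunnett's test.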
# [2] = molecular target: T2, Solute carrier family 15 member 1 (Mus musculus, UniProt Q9JIP7); assay: Drug uptake in Pichia pastoris GS115 expressing mouse recombinant PEPT1 at 5 uM after 30s by dual-channel liquid scintillation counting analysis in presence of cefazolin relative to control; conditions: 0.5 min; procedure, shortened: as §1
# T2 sequence (Q9JIP7 whole entry): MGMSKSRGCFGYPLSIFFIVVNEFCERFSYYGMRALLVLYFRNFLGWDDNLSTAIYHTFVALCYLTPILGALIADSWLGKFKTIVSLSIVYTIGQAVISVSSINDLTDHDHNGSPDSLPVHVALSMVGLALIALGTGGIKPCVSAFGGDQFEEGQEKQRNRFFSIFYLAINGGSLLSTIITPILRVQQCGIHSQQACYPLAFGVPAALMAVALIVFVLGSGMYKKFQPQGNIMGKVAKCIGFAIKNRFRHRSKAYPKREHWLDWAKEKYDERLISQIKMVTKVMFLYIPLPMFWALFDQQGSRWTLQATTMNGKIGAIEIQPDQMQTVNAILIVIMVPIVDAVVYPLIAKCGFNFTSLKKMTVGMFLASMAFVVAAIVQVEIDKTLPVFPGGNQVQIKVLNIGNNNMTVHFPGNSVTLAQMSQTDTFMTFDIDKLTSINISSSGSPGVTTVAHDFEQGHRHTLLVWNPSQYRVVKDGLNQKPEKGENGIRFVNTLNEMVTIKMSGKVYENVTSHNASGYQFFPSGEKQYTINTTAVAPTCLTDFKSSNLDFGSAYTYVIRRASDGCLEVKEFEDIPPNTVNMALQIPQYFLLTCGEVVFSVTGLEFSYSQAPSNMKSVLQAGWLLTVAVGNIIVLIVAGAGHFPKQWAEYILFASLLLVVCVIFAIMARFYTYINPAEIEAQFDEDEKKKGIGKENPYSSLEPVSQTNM
# [3] = molecular target: T1, Solute carrier family 15 member 1; assay: Drug uptake in Pichia pastoris GS115 expressing rat recombinant PEPT1 at 5 uM after 30s by dual-channel liquid scintillation counting analysis in presence of SITS relative to control; conditions: in vivo, 0.5 min; procedure, shortened: as §1
# [4] = molecular target: T2, Solute carrier family 15 member 1; assay: Drug uptake in Pichia pastoris GS115 expressing mouse recombinant PEPT1 at 5 uM after 30s by dual-channel liquid scintillation counting analysis in presence of TEA relative to control; conditions: 0.5 min; procedure, shortened: as §1
# [5] = molecular target: T1, Solute carrier family 15 member 1; assay: Drug uptake in Pichia pastoris GS115 expressing rat recombinant PEPT1 at 5 uM after 30s by dual-channel liquid scintillation counting analysis in presence of elacridar relative to control; conditions: 0.5 min
# Procedure, shortened: (§2)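 Rat PEPT1 (pPIC3.5K-rPept1) in GS115 His+Mut+ transformant, methanol-induced 20-24 hr in BMMY at 30°C, washed into 100 mM potassium phosphate pH 6.5. [3H]GlySar final 5.0 µM with inhibitor at 10 mM, 30 sec at 24°C. Counts taken by liquid scintillation after 24 hr standing. Values are vector-subtracted and given as % of buffer control. Mean ± SE, n=3.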
# PEPT1 [6] = molecular target: T3, PEPT1 (Mus musculus, UniProt Q9JIP7); assay: Drug uptake in Pichia pastoris GS115 expressing mouse recombinant PEPT1 at 5 uM after 30s by dual-channel liquid scintillation counting analysis relative to vector control; conditions: read-out: FC
# T3 sequence (Q9JIP7 whole entry): T2 sequence (Q9JIP7 whole entry)
# Procedure, shortened: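 5.0 µM radiolabelled substrate uptake for 30 s at 24°C in pH 6.5 phosphate buffer by induced transformants. Radioactivity is counted by liquid scintillation and normalised to OD600. Results are compared with pPIC3.5K vector-alone cells. Mean ± SE (n=6).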
# PEPT1 [7] = molecular target: T4, PEPT1 (Rattus norvegicus, UniProt P51574); assay: Drug uptake in Pichia pastoris GS115 expressing rat recombinant PEPT1 at 5 uM after 30s by dual-channel liquid scintillation counting analysis relative to vector control; conditions: read-out: FC
# T4 sequence (P51574 whole entry): T1 sequence (P51574 whole entry)
# Procedure, shortened: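 Rat PEPT1 and vector-only (pPIC3.5K) GS115 yeast, methanol-induced 20-24 hr. Cells were washed and concentrated tenfold in 100 mM phosphate buffer pH 6.5. [3H]GlySar or [14C]oseltamivir final 5.0 µM, 24°C, 30 sec and 5 min. Nonspecific binding was measured at 0°C and zero time. Uptake is given as pmol/OD600 by scintillation counting. Mean ± SE, n=6.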
# [8] = molecular target: T2, Solute carrier family 15 member 1; assay: Activity at mouse recombinant PEPT1 expressed in Pichia pastoris GS115 assessed as non-saturable rate constant after 30s by dual-channel liquid scintillation counting analysis
# Procedure, shortened: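 [3H]GlySar concentration series 0.005-10 mM, 30-s uptake at 24°C in 100 mM potassium phosphate pH 6.5. Cells come from His+Mut+ GS115 transformants induced 20-24 h in methanol medium. Uptake is normalised to OD600. Data are fitted to Michaelis-Menten plus a first-order nonsaturable term (Kd), weighting unity. Parameters are mean ± SE (n=9).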
# [9] = molecular target: T2, Solute carrier family 15 member 1; assay: Drug uptake in Pichia pastoris GS115 expressing mouse recombinant PEPT1 at 5 uM after 30s by dual-channel liquid scintillation counting analysis relative to control; conditions: in vivo, 0.5 min; procedure, shortened: as §1
# [10] = molecular target: T1, Solute carrier family 15 member 1; assay: Drug uptake in Pichia pastoris GS115 expressing rat recombinant PEPT1 at 5 uM after 30s by dual-channel liquid scintillation counting analysis in presence of glycine relative to control; conditions: 0.5 min; procedure, shortened: as §2
smiles,measurement,setting,value
[3H]C(C(=O)O)N(C)C(=O)CN (stereo not given),Drug uptake,[1],109%
same,Drug uptake,[2],87.4%
same,Drug uptake,[3],107%
same,Drug uptake,[4],83.7%
same,Drug uptake,[5],119%
same,"uptake ratio at 0.5 min, 5 µM",PEPT1 [6],61
same,"uptake ratio at 0.5 min, 5 µM",PEPT1 [7],136
same,Kd,[8],2.21 uL/OD/min
same,Drug uptake,[9],100%
same,Drug uptake,[10],91.5%
